Each structure is given as a SMILES string. The source made the active and inactive calls. No cut-off for these calls is given here.

Sequence of Transient receptor potential cation channel subfamily V member 4 (Q9ERZ8 whole entry): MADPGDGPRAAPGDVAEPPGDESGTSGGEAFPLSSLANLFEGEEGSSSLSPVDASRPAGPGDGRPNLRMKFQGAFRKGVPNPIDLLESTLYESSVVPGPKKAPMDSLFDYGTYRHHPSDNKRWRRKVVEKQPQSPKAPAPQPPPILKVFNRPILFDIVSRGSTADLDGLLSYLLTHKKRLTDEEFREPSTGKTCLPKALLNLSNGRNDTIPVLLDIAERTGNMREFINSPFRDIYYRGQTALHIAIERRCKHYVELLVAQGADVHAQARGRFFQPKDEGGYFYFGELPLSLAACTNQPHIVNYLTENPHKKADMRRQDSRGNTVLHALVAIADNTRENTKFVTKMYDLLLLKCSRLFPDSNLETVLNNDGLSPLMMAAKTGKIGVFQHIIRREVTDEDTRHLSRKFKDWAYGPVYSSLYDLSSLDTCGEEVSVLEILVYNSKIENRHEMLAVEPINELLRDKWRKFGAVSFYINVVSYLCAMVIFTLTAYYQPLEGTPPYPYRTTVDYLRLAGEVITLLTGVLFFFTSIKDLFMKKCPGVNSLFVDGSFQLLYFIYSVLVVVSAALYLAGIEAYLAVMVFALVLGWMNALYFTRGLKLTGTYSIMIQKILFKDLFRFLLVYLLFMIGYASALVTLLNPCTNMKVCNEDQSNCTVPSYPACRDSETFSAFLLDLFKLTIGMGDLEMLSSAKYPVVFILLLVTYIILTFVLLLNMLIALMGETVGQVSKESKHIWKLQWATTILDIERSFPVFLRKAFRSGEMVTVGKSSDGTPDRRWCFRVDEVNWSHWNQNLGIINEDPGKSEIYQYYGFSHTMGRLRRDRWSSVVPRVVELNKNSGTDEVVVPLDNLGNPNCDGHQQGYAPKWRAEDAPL
Sequence of Transient receptor potential cation channel subfamily V member 1 (Q8NER1 whole entry): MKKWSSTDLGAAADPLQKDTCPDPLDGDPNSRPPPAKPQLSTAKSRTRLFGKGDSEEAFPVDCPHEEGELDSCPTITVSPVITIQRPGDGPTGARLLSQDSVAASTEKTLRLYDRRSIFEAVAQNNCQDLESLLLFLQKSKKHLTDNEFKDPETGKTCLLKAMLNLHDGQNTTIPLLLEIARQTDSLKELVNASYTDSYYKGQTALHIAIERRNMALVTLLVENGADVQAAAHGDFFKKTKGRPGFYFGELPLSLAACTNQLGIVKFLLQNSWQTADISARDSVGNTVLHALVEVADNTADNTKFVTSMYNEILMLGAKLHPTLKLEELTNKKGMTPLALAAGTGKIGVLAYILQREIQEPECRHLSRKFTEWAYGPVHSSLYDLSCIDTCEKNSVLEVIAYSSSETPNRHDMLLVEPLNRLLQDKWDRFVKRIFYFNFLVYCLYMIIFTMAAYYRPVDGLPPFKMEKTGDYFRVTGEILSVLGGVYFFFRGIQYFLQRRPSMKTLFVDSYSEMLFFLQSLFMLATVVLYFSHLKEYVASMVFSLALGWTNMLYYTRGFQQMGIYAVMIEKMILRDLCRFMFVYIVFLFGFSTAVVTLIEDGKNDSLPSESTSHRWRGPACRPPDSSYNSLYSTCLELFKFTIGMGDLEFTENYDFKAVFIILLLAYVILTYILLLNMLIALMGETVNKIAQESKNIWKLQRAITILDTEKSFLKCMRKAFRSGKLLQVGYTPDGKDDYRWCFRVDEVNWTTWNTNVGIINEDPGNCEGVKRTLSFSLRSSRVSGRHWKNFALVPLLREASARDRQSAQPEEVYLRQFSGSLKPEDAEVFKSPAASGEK
Sequence of Transient receptor potential cation channel subfamily A member 1 (Rattus norvegicus) (Q6RI86 whole entry): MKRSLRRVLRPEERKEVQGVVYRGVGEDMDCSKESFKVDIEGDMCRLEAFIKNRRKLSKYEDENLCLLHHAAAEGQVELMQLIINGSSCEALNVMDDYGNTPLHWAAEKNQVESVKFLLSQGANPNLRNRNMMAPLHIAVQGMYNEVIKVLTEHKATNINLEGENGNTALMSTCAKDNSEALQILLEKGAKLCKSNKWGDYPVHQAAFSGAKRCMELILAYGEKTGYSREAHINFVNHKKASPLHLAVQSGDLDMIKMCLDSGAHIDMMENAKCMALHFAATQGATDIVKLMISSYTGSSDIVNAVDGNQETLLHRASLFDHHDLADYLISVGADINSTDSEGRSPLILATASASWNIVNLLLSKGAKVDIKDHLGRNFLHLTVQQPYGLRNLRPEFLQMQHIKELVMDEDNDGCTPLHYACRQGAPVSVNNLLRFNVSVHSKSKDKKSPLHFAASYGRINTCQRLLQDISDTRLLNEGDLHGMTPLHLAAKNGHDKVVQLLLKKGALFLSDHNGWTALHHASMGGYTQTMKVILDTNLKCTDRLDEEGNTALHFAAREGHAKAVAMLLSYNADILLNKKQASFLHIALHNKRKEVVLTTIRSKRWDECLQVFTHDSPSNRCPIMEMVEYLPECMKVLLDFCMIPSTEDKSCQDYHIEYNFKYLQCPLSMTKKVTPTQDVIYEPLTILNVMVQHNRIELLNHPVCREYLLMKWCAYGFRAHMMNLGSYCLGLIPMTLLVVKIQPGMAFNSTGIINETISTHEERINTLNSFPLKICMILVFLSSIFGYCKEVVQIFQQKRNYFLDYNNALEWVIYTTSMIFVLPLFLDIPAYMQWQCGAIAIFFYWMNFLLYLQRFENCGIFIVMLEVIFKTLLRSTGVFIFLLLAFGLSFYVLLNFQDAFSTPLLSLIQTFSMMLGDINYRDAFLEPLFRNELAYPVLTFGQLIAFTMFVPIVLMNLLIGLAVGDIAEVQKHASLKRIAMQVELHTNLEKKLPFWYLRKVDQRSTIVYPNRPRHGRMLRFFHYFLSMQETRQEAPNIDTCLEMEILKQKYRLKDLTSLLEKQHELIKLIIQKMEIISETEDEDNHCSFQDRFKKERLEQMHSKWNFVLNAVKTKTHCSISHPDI

In one experiment the target is T1, Transient receptor potential cation channel subfamily M member 8 (Rattus norvegicus, UniProt Q8R455). In words: Antagonist activity at recombinant rat TRPM8 expressed in HEK293 cells assessed as inhibition of icilin-induced intracellular calcium accumulation preincubated for 5 mins followed by icilin addition by Fluo-4-AM probe-based spectrofluorimetric assay. The format is cell-based.
T1 sequence (Q8R455 whole entry): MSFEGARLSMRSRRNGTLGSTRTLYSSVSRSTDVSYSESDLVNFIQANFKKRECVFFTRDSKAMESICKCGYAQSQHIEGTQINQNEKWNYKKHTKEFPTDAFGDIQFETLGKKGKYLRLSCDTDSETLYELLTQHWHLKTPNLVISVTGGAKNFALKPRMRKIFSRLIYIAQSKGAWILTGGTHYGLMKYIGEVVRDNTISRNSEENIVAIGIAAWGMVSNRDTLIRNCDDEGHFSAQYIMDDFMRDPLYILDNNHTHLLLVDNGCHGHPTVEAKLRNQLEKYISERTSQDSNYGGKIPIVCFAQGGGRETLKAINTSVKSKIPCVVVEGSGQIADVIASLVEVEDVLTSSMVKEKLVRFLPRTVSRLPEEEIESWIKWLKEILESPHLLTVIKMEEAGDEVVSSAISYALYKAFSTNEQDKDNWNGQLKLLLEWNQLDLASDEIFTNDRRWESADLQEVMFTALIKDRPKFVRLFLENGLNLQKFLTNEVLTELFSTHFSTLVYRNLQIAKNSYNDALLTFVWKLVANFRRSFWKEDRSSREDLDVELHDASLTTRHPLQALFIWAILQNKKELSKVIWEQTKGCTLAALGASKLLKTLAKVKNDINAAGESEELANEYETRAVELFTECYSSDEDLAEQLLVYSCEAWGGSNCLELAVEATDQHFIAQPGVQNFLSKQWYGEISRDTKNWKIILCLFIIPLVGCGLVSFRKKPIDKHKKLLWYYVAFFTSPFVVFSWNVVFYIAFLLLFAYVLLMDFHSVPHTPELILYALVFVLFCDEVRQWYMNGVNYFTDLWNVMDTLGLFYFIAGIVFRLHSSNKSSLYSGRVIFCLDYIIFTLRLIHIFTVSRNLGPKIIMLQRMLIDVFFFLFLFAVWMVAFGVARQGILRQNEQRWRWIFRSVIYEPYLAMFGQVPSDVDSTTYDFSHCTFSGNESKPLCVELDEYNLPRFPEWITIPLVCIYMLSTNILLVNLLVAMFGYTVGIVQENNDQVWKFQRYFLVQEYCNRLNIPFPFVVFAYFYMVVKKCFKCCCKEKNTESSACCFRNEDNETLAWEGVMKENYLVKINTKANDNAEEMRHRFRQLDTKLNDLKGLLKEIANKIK
Conditions: not given
Summed up:
(§1)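 HEK-293 cells stably expressing the listed TRP channel (human TRPV1; rat TRPM8, TRPA1, TRPV2, TRPV3 or TRPV4) were Fluo-4-AM loaded (4 µM, 1 h, 25 °C) and suspended in Tyrode's buffer pH 7.4. Compound was added 5 min before agonist: icilin 0.25 µM (TRPM8), capsaicin 0.1 µM (TRPV1), AITC 100 µM (TRPA1), LPC 3 µM (TRPV2), thymol 100 µM (TRPV3), 4α-PDD 1 µM (TRPV4). Agonist alone was taken as 100%. IC50 from sigmoidal fit, at least triplicate.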
A general note: Calcium flux is commonly read through the fluorescence of an indicator in the cells.
The term IC50 denotes the concentration needed to halve the response being measured. Take `COc1cc(/C=C2\NC(=O)[C@@H]3Cc4c(OC)c(C)c(OC)c(OC)c4[C@@H](c4ccccc4)N3C2=O)c(OC)c(C)c1OC`: the IC50 came to 620 nM.
Same read-out and setting: under `COc1cc2c(cc1OC)[C@H](c1ccccc1)N(C(=O)N1CCc3cc(OC)c(OC)cc3[C@@H]1c1ccccc1)CC2` (racemic) stands 500 nM; under `COc1cc2c(cc1OC)[C@H](c1ccc(F)cc1)N(C(=O)N1CCc3cc(OC)c(OC)cc3[C@@H]1c1ccc(F)cc1)CC2` (racemic), 72 nM.
`COc1cc2c(cc1OC)[C@H](c1ccc(Cl)cc1)N(C(=O)N1CCc3cc(OC)c(OC)cc3[C@@H]1c1ccc(Cl)cc1)CC2` (racemic): the IC50 worked out at 430 nM.

The target in another experiment is T1, Transient receptor potential cation channel subfamily M member 8. The experiment in a line: Agonist activity at recombinant rat TRPM8 expressed in HEK293 cells assessed as increase in intracellular calcium accumulation by Fluo-4-AM probe-based spectrofluorimetric assay. The following applies: hek293. The format is cell-based. Summed up:
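HEK-293 cells stably expressing rat TRPM8 were loaded with Fluo-4-AM (4 µM, 0.02% Pluronic F-127) for 1 h at 25 °C in serum-free EMEM. They were then washed and suspended in Tyrode's buffer pH 7.4 in a stirred cuvette. [Ca2+]i fluorescence (ex 488/em 516 nm) was read before and after compound addition. Wild-type HEK-293 response was subtracted. Efficacy is expressed versus 4 µM ionomycin; EC50 comes from a sigmoidal fit.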
With `COc1cc(/C=C2\NC(=O)[C@@H]3Cc4c(OC)c(C)c(OC)c(OC)c4[C@@H](c4ccccc4)N3C2=O)c(OC)c(C)c1OC`, the EC50 entry is “Not Active”.
For `COc1cc2c(cc1OC)[C@H](c1ccccc1)N(C(=O)N1CCc3cc(OC)c(OC)cc3[C@@H]1c1ccccc1)CC2` (racemic), the EC50 entry is given as “Not Active”.
Take `COc1cc2c(cc1OC)[C@H](c1ccc(F)cc1)N(C(=O)N1CCc3cc(OC)c(OC)cc3[C@@H]1c1ccc(F)cc1)CC2` (racemic): the EC50 entry is “Not Active”.
Same read-out and setting: with `COc1cc2c(cc1OC)[C@H](c1ccc(Cl)cc1)N(C(=O)N1CCc3cc(OC)c(OC)cc3[C@@H]1c1ccc(Cl)cc1)CC2` (racemic) the entry was “Not Active”.

The next experiment concerns LNCaP. In words: Induction of apoptosis in human LNCAP cells assessed as increase in caspase3/7 activity at 10 uM after 72 hrs by caspase-glo 3/7 chemiluminescence assay relative to control. The format is functional.
Conditions: not given
Summed up: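 LNCaP cells were cultured 72 h with 10 µM compound or vehicle, then washed with PBS. Caspase-Glo 3/7 reagent was added to 1×10^4 cells/assay, incubated 1 h at room temperature in the dark, and luminescence was read. Vehicle blank was subtracted; runs were in triplicate. Camptothecin 0.1 µg/mL plus anti-Fas 0.2 µg/mL for 24 h served as the apoptosis reference.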
Turning to `COc1cc(/C=C2\NC(=O)[C@@H]3Cc4c(OC)c(C)c(OC)c(OC)c4[C@@H](c4ccccc4)N3C2=O)c(OC)c(C)c1OC`, the Activity stood at 200%.
Take `COc1cc2c(cc1OC)[C@H](c1ccccc1)N(C(=O)N1CCc3cc(OC)c(OC)cc3[C@@H]1c1ccccc1)CC2` (racemic): the Activity turned out to be 220%.
On to `COc1cc2c(cc1OC)[C@H](c1ccc(F)cc1)N(C(=O)N1CCc3cc(OC)c(OC)cc3[C@@H]1c1ccc(F)cc1)CC2` (racemic), for which the Activity worked out at 198%.
As for `COc1cc2c(cc1OC)[C@H](c1ccc(Cl)cc1)N(C(=O)N1CCc3cc(OC)c(OC)cc3[C@@H]1c1ccc(Cl)cc1)CC2` (racemic), the Activity came to 190%.

Another experiment addresses Transient receptor potential cation channel subfamily V member 4 (Rattus norvegicus, UniProt Q9ERZ8). The experiment in a line: Antagonist activity at recombinant rat TRPV4 expressed in HEK293 cells assessed as inhibition of 4alphaPDD-induced intracellular calcium accumulation preincubated for 5 mins followed by 4alphaPDD addition by Fluo-4-AM probe-based spectrofluorimetric assay.
Conditions: not given
The format is cell-based. The method, boiled down: as §1
As for `COc1cc(/C=C2\NC(=O)[C@@H]3Cc4c(OC)c(C)c(OC)c(OC)c4[C@@H](c4ccccc4)N3C2=O)c(OC)c(C)c1OC`, the IC50 was above 100000 nM.
Still for that read-out and setting: under `COc1cc2c(cc1OC)[C@H](c1ccccc1)N(C(=O)N1CCc3cc(OC)c(OC)cc3[C@@H]1c1ccccc1)CC2` (racemic) stands 82600 nM; under `COc1cc2c(cc1OC)[C@H](c1ccc(F)cc1)N(C(=O)N1CCc3cc(OC)c(OC)cc3[C@@H]1c1ccc(F)cc1)CC2` (racemic), 96200 nM.
On the same count and under the same terms, with `COc1cc2c(cc1OC)[C@H](c1ccc(Cl)cc1)N(C(=O)N1CCc3cc(OC)c(OC)cc3[C@@H]1c1ccc(Cl)cc1)CC2` (racemic) the figure was 81500 nM.

Another experiment addresses Transient receptor potential cation channel subfamily A member 1 (Rattus norvegicus) (UniProt Q6RI86). The experiment in a line: Antagonist activity at recombinant rat TRPA1 expressed in HEK293 cells assessed as inhibition of AITC-induced intracellular calcium accumulation up to 10 uM preincubated for 5 mins followed by AITC addition by Fluo-4-AM probe-based spectrofluorimetric assay. The class given is cell-based.
Conditions: not given
Summed up: as §1
`COc1cc(/C=C2\NC(=O)[C@@H]3Cc4c(OC)c(C)c(OC)c(OC)c4[C@@H](c4ccccc4)N3C2=O)c(OC)c(C)c1OC`: the inhibition result was “inactive”.
In the case of `COc1cc2c(cc1OC)[C@H](c1ccccc1)N(C(=O)N1CCc3cc(OC)c(OC)cc3[C@@H]1c1ccccc1)CC2` (racemic), the inhibition entry is “inactive”.
For `COc1cc2c(cc1OC)[C@H](c1ccc(F)cc1)N(C(=O)N1CCc3cc(OC)c(OC)cc3[C@@H]1c1ccc(F)cc1)CC2` (racemic), the inhibition result is “inactive”.
Consider `COc1cc2c(cc1OC)[C@H](c1ccc(Cl)cc1)N(C(=O)N1CCc3cc(OC)c(OC)cc3[C@@H]1c1ccc(Cl)cc1)CC2` (racemic), for which the inhibition entry is “inactive”.

Another experiment addresses Transient receptor potential cation channel subfamily V member 1 (Homo sapiens, UniProt Q8NER1). In words: Antagonist activity at recombinant human TRPV1 expressed in HEK293 cells assessed as inhibition of capsaicin-induced intracellular calcium accumulation up to 10 uM […] preincubated for 5 mins followed by capsaicin addition by Fluo-4-AM probe-based spectrofluorimetric assay.
Conditions: not given
The class given is cell-based. The method, boiled down: as §1
As for `COc1cc(/C=C2\NC(=O)[C@@H]3Cc4c(OC)c(C)c(OC)c(OC)c4[C@@H](c4ccccc4)N3C2=O)c(OC)c(C)c1OC`, the inhibition entry is “inactive”.
Turning to `COc1cc2c(cc1OC)[C@H](c1ccccc1)N(C(=O)N1CCc3cc(OC)c(OC)cc3[C@@H]1c1ccccc1)CC2` (racemic), the inhibition entry was “inactive”.
Turning to `COc1cc2c(cc1OC)[C@H](c1ccc(F)cc1)N(C(=O)N1CCc3cc(OC)c(OC)cc3[C@@H]1c1ccc(F)cc1)CC2` (racemic), the inhibition entry is “inactive”.
For the compound `COc1cc2c(cc1OC)[C@H](c1ccc(Cl)cc1)N(C(=O)N1CCc3cc(OC)c(OC)cc3[C@@H]1c1ccc(Cl)cc1)CC2` (racemic), the inhibition result was “inactive”.

Another experiment addresses T2, Transient receptor potential cation channel subfamily V member 2 (Rattus norvegicus) (UniProt Q9WUD2).
T2 sequence (whole entry): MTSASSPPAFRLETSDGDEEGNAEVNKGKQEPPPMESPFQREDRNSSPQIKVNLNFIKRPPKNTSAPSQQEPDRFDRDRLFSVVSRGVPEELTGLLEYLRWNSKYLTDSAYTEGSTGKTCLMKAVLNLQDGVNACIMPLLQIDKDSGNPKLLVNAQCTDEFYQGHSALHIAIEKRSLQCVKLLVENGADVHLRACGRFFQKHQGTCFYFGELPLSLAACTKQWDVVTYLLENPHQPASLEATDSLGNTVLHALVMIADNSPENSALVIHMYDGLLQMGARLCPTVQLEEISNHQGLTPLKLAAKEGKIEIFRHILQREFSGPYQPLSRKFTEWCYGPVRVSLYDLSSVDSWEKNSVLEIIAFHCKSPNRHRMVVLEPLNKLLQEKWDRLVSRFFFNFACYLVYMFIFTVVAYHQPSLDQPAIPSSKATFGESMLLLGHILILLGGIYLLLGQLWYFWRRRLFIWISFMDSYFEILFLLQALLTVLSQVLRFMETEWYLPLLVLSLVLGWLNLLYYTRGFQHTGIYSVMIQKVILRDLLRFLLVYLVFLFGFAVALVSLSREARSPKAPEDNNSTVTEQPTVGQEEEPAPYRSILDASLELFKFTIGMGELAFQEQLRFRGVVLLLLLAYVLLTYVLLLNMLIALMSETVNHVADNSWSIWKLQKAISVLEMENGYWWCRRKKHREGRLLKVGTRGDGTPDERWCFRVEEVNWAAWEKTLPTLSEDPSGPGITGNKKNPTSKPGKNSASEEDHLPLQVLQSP
The experiment in a line: Antagonist activity at recombinant rat TRPV2 expressed in HEK293 cells assessed as inhibition of LPC-induced intracellular calcium accumulation up to 10 uM preincubated for 5 mins followed by LPC addition by Fluo-4-AM probe-based spectrofluorimetric assay.
Conditions: not given
The class given is cell-based. Summed up: as §1
For the compound `COc1cc(/C=C2\NC(=O)[C@@H]3Cc4c(OC)c(C)c(OC)c(OC)c4[C@@H](c4ccccc4)N3C2=O)c(OC)c(C)c1OC`, the inhibition result is “inactive”.
For `COc1cc2c(cc1OC)[C@H](c1ccccc1)N(C(=O)N1CCc3cc(OC)c(OC)cc3[C@@H]1c1ccccc1)CC2` (racemic), the inhibition result is “inactive”.
`COc1cc2c(cc1OC)[C@H](c1ccc(F)cc1)N(C(=O)N1CCc3cc(OC)c(OC)cc3[C@@H]1c1ccc(F)cc1)CC2` (racemic): the inhibition result was “inactive”.
`COc1cc2c(cc1OC)[C@H](c1ccc(Cl)cc1)N(C(=O)N1CCc3cc(OC)c(OC)cc3[C@@H]1c1ccc(Cl)cc1)CC2` (racemic): the inhibition result was “inactive”.

For the next experiment, the target named is T3, Heat sensitive channel TRPV3 (Rattus norvegicus) (UniProt Q4QYD9).
T3 sequence (whole entry): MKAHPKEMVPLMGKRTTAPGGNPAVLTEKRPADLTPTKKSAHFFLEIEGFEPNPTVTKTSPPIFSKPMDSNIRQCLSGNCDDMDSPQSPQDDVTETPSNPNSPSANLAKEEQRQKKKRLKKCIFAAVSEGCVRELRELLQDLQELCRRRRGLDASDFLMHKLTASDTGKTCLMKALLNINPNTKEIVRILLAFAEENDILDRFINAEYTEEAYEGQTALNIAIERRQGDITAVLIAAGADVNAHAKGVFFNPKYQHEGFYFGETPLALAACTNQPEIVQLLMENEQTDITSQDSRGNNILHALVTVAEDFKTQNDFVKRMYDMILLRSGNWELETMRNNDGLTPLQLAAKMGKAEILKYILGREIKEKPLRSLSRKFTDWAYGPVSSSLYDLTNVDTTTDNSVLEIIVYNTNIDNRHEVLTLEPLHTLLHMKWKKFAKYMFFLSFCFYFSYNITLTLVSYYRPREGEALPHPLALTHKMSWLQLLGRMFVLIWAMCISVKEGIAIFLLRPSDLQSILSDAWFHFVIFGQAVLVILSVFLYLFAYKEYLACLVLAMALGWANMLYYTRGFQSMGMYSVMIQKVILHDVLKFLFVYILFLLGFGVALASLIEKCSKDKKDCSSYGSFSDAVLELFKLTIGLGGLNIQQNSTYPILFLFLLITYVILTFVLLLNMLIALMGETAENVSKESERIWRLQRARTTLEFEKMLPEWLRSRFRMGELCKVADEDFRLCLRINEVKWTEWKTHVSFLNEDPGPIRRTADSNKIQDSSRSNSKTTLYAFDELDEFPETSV
The experiment in a line: Antagonist activity at recombinant rat TRPV3 expressed in HEK293 cells assessed as inhibition of thymol-induced intracellular calcium accumulation up to 10 uM preincubated for 5 mins followed by thymol addition by Fluo-4-AM probe-based spectrofluorimetric assay.
Conditions: not given
The class given is cell-based. The method, boiled down: as §1
Regarding `COc1cc(/C=C2\NC(=O)[C@@H]3Cc4c(OC)c(C)c(OC)c(OC)c4[C@@H](c4ccccc4)N3C2=O)c(OC)c(C)c1OC`, the inhibition result is “inactive”.
Regarding `COc1cc2c(cc1OC)[C@H](c1ccccc1)N(C(=O)N1CCc3cc(OC)c(OC)cc3[C@@H]1c1ccccc1)CC2` (racemic), the inhibition result was “inactive”.
The same measure, in the same setting: with `COc1cc2c(cc1OC)[C@H](c1ccc(F)cc1)N(C(=O)N1CCc3cc(OC)c(OC)cc3[C@@H]1c1ccc(F)cc1)CC2` (racemic) the entry was “inactive”; with `COc1cc2c(cc1OC)[C@H](c1ccc(Cl)cc1)N(C(=O)N1CCc3cc(OC)c(OC)cc3[C@@H]1c1ccc(Cl)cc1)CC2` (racemic), “inactive”.

The values are drawn from ChEMBL document CHEMBL4477204, “Tetrahydroisoquinoline-Derived Urea and 2,5-Diketopiperazine Derivatives as Selective Antagonists of the Transient Receptor Potential Melastatin 8 (TRPM8) Channel Receptor and Antiprostate Cancer Agents” (J Med Chem, 2016).
